Measured values published in ChEMBL document CHEMBL1131226, “Structure-activity relationship of 2-[[(2-pyridyl)methyl]thio]-1H- benzimidazoles as anti Helicobacter pylori agents in vitro and evaluation of their in vivo efficacy” (J Med Chem, 1998).
Converted amounts (≈) assume the structure as drawn.

Key:
[1] = chromatographic retention
Helicobacter pylori = assay: Antibacterial activity against Helicobacter pylori strain.; assay type: functional
Procedure, shortened: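 H. pylori ATCC 43504 in Brucella broth (pH 7.0) with 10% FCS, starting at ~10⁶ CFU/mL. Compounds were tested as twofold serial dilutions, 0.5–256 μg/mL, made in DMSO. Cultures were incubated 72 h at 37 °C under 85% N₂/10% CO₂/5% O₂ and read by OD at 560 nm. MIC is the lowest concentration completely inhibiting growth.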

Helicobacter felis = assay: Antibacterial activity against Helicobacter felis strain in vitro.

Compound	Log Ko [1]	MBC (Helicobacter pylori) [µg/mL]	MBC (Helicobacter felis) [µg/mL]
CC1(C)S[C@@H]2[C@H](NC(=O)[C@H](N)c3ccc(O)cc3)C(=O)N2[C@H]1C(=O)O [AMOXICILLIN]		0.05 (≈ 0.137 µM)	0.05 (≈ 0.137 µM)
Clc1ccnc(CSc2nc3ccccc3[nH]2)c1	-0.08	64 (≈ 232 µM)	
Cc1cnc(CSc2nc3cc(C)ccc3[nH]2)c(C)c1	0.23	32 (≈ 113 µM)	
COc1ccc2[nH]c(SCc3cc(SC)ccn3)nc2c1	-0.16	256 (≈ 806 µM)	
CC(=O)c1ccc2[nH]c(SCc3cc(C(C)(C)C)ccn3)nc2c1	0.18	64 (≈ 189 µM)	
COc1ccnc(CSc2nc3ccccc3[nH]2)c1	-0.3	64 (≈ 236 µM)	
COc1ccc2[nH]c(SCc3ncc(C)c(OC)c3C)nc2c1 [UFIPRAZOLE]	0	32 (≈ 97.1 µM)	
c1ccc(CSc2nc3ccccc3[nH]2)nc1		128 (≈ 530 µM)	
Cc1cnc(CSc2nc3cc(Cl)ccc3[nH]2)c(C)c1	0.45	8 (≈ 26.3 µM)	
c1ccc2[nH]c(SCc3cc(OCC4CC4)ccn3)nc2c1	0.13	32 (≈ 103 µM)	
COc1c(C)cnc(CSc2nc3cc(C(C)(C)C)ccc3[nH]2)c1C	0.86	8 (≈ 22.5 µM)	
COc1ccnc(CSc2nc3cc(F)ccc3[nH]2)c1OC	0.44	4 (≈ 12.5 µM)	
CC(=O)c1ccc2[nH]c(SCc3ncc(C)cc3C)nc2c1	-0.11	128 (≈ 411 µM)	

Now from value to compound, other results behind:

Log Ko [1]	Compound	MBC (Helicobacter pylori) [µg/mL]	MBC (Helicobacter felis) [µg/mL]
0.67	Cc1c(OCc2ccccc2)ccnc1CSc1nc2ccccc2[nH]1	8 (≈ 22.1 µM)	
0.28	Cc1c(OCC(F)(F)F)ccnc1CSc1nc2ccccc2[nH]1 [LANSOPRAZOLE SULFIDE]	4 (≈ 11.3 µM)	
0.05	COc1c(C)cnc(CSc2nc3ccccc3[nH]2)c1C	8 (≈ 26.7 µM)	
0.75	Cc1c(OCC(C)C)ccnc1CSc1nc2ccccc2[nH]1	1 (≈ 3.05 µM)	
-0.17	COCCOc1ccnc(CSc2nc3ccccc3[nH]2)c1C	2 (≈ 6.07 µM)	
0.26	C=CCOc1ccnc(CSc2nc3ccccc3[nH]2)c1C	1 (≈ 3.21 µM)	
-0.01	C#CCOc1ccnc(CSc2nc3ccccc3[nH]2)c1C	2 (≈ 6.46 µM)	
0.46	Cc1c(OCC2CC2)ccnc1CSc1nc2ccccc2[nH]1	1 (≈ 3.07 µM)	0.5 (≈ 1.54 µM)
-0.66	COc1ccnc(CSc2nc3cc(CO)ccc3[nH]2)c1C	128 (≈ 406 µM)	
-0.08	COc1ccnc(CSc2nc3ccccc3[nH]2)c1C	32 (≈ 112 µM)	
0.19	CCOc1ccnc(CSc2nc3ccccc3[nH]2)c1C	2 (≈ 6.68 µM)	
0.07	COCCCOc1ccnc(CSc2nc3ccccc3[nH]2)c1C	2 (≈ 5.82 µM)	
-0.21	Cc1ccnc(CSc2nc3ccccc3[nH]2)c1	128 (≈ 501 µM)	
